The results in this text go back to ChEMBL document CHEMBL1122329, “Synthesis and antianxiety activity of (omega-piperazinylalkoxy)indan derivatives” (J Med Chem, 1983).

SMILES strings stand for the structures.

What all share (assay type): functional
The subject of assay [1] is Mus musculus. Briefly: Anti-morphine activity against morphine-induced Straub''s tail reaction in mice expressed as % inhibition at 25 mg/kg peroral administration. As to conditions: route oral. An outline of the steps:
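Six mice per group received test compounds orally 1 h before morphine (20 mg/kg ip). Straub's tail reaction was scored as the index of morphine's CNS stimulant action.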

The test system of assay [2] is Mus musculus. Briefly: Anti-fighting potency against foot shock induced fighting behavior in mice expressed as % inhibition at 25 mg/kg peroral administration. As to conditions: route oral.
Assay [3] concerns Mus musculus. Briefly: Anti-morphine activity against the morphine-induced Straub's tail reaction in mice on peroral administration. As to conditions: po. An outline of the steps: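 Mice, six per group, dosed orally with test compound 1 h before morphine (20 mg/kg ip); Straub's tail reaction scored as index of morphine CNS stimulation.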
For assay [4], the system named is Mus musculus. Briefly: Antifighting potency against the foot shock induced fighting behavior in mice on peroral administration. As to conditions: po.

Broadly, the inhibition in vivo is the share of the control response that was lost under treatment. `Fc1ccc(N2CCN(CCCOc3cccc4c3CCC4)CC2)cc1`: the figures for the inhibition in vivo at 25 mg/kg in the assay on Mus musculus [1] and in the assay with Mus musculus [2] were 25% and 5%, respectively.

Turning to `Fc1ccc(N2CCN(CCCOc3cc4c(cc3F)CCC4)CC2)cc1`, the inhibition in vivo at 25 mg/kg in the assay with Mus musculus [1] stood at 97%; in the assay on Mus musculus [2] it was 100%.

Consider `FC(F)(F)c1cccc(N2CCN(CCCOc3ccc4c(c3)CCC4)CC2)c1`, for which the figures for the inhibition in vivo at 25 mg/kg with Mus musculus [1] and in the assay on Mus musculus [2] were 73% and 0%, respectively.

Regarding `O=[N+]([O-])c1ccc(N2CCN(CCCCOc3ccc4c(c3)CCC4)CC2)cc1`, the figures for the inhibition in vivo at 25 mg/kg in the assay with Mus musculus [1] and with Mus musculus [2] were 22% and 0%, respectively.

Take `COc1ccc(N2CCN(CCCOc3ccc4c(c3)CCC4)CC2)cc1`: the inhibition in vivo at 25 mg/kg is 37% in the assay with Mus musculus [1] and 60% with Mus musculus [2].

As for `O=[N+]([O-])c1cc2c(cc1OCCCN1CCN(c3ccc(F)cc3)CC1)CCC2`, the inhibition in vivo at 25 mg/kg in the assay on Mus musculus [1] came to 28%; in the assay on Mus musculus [2] it was 58%.

As for `Fc1ccc(N2CCN(CCCOc3ccc4c(c3)C(c3ccccc3)CC4)CC2)cc1` (stereo unspecified), the inhibition in vivo at 25 mg/kg in the assay on Mus musculus [1] came out at 32%; with Mus musculus [2], 17%.

`Fc1ccc(N2CCN(CCCCCOc3ccc4c(c3)CCC4)CC2)cc1`: the values for the inhibition in vivo at 25 mg/kg in the assay on Mus musculus [1] and in the assay with Mus musculus [2] were 71% and 58%, respectively.

As for `Clc1ccc(N2CCN(CCCOc3ccc4c(c3)CCC4)CC2)cc1`, the inhibition in vivo at 25 mg/kg in the assay with Mus musculus [1] is 58%; with Mus musculus [2], 43%.

As to `Oc1cc2c(cc1OCCCN1CCN(c3ccc(F)cc3)CC1)CCC2`, the inhibition in vivo at 25 mg/kg with Mus musculus [1] came out at 0%; in the assay with Mus musculus [2], 25%.

Consider `Fc1cccc(N2CCN(CCCOc3ccc4c(c3)CCC4)CC2)c1`, for which the inhibition in vivo at 25 mg/kg in the assay with Mus musculus [1] turned out to be 42%; in the assay on Mus musculus [2] it was 19%.

For the compound `COc1ccccc1N1CCN(CCCOc2ccc3c(c2)CCC3)CC1`, the inhibition in vivo at 25 mg/kg is 19% with Mus musculus [1] and 0% with Mus musculus [2].

With `c1ccc(N2CCN(CCCCOc3ccc4c(c3)CCC4)CC2)cc1`, the inhibition in vivo at 25 mg/kg came out at 50% in the assay on Mus musculus [1] and 75% with Mus musculus [2].

On to `COc1cc2c(cc1OCCCN1CCN(c3ccccc3)CC1)CCC2`, for which the inhibition in vivo at 25 mg/kg with Mus musculus [1] came out at 65%; in the assay on Mus musculus [2] it was 50%.

As to `Clc1ccc(N2CCN(CCCCOc3ccc4c(c3)CCC4)CC2)cc1`, the values for the inhibition in vivo at 25 mg/kg with Mus musculus [1] and with Mus musculus [2] were 33% and 31%, respectively.

In general, ED50 refers to the dose at which the effect has come halfway, by size or by number of responders. Higher therefore signals weaker potency. With `Cl.Cl.O=[N+]([O-])c1ccccc1N1CCN(CCCCOc2ccc3c(c2)CCC3)CC1`, the inhibition in vivo at 25 mg/kg is 54% with Mus musculus [1] and 42% with Mus musculus [2]. Besides, the ED50 in the assay on Mus musculus [3] was determined as 23 mg/kg; in the assay with Mus musculus [4] it was 25.8 mg/kg.

In the case of `Oc1cc2c(cc1OCCCN1CCN(c3ccccc3)CC1)CCC2`, the results for the inhibition in vivo at 25 mg/kg in the assay with Mus musculus [1] and in the assay with Mus musculus [2] were 0% and 17%, respectively.

Regarding `CC(=O)c1ccc(N2CCN(CCCOc3ccc4c(c3)CCC4)CC2)cc1`, the inhibition in vivo at 25 mg/kg in the assay with Mus musculus [1] was found to be 0%; with Mus musculus [2], 13%.

As to `Fc1cc2c(cc1OCCCN1CCN(c3cccc(C(F)(F)F)c3)CC1)CCC2`, the inhibition in vivo at 25 mg/kg was 20% in the assay with Mus musculus [1] and 0% with Mus musculus [2].

As for `Cl.Cl.Cl.Clc1ccccc1N1CCN(CCCCOc2ccc3c(c2)CCC3)CC1`, the inhibition in vivo at 25 mg/kg with Mus musculus [1] came out at 42%; in the assay on Mus musculus [2] it was 85%. For the same compound, the values for the ED50 in the assay with Mus musculus [3] and in the assay on Mus musculus [4] were 30 mg/kg and 14.5 mg/kg, respectively.

On to `c1ccc(N2CCN(CCOc3ccc4c(c3)CCC4)CC2)cc1`, for which the inhibition in vivo at 25 mg/kg in the assay with Mus musculus [1] was 17%; in the assay on Mus musculus [2], 0%.

With `Cl.Cl.Fc1ccc(N2CCN(CCCCOc3cc4c(cc3F)CCC4)CC2)cc1`, the inhibition in vivo at 25 mg/kg in the assay with Mus musculus [1] was 90%; with Mus musculus [2], 83%. The ED50 was 10.2 mg/kg with Mus musculus [3] and 14.4 mg/kg with Mus musculus [4].

As for `Clc1cc(Cl)cc(N2CCN(CCCOc3ccc4c(c3)CCC4)CC2)c1`, the inhibition in vivo at 25 mg/kg with Mus musculus [1] and in the assay with Mus musculus [2] was 0% in each case.

For the compound `Fc1ccc(N2CCN(CCOc3ccc4c(c3)CCC4)CC2)cc1`, the values for the inhibition in vivo at 25 mg/kg in the assay on Mus musculus [1] and in the assay on Mus musculus [2] were 0% and 40%, respectively.

With `Clc1ccccc1N1CCN(CCCOc2ccc3c(c2)CCC3)CC1`, the figures for the inhibition in vivo at 25 mg/kg in the assay on Mus musculus [1] and in the assay on Mus musculus [2] were 42% and 40%, respectively.
